# Test results taken from ChEMBL document CHEMBL5376013, “Design, synthesis and biological evaluation of novel morpholinopyrimidine-5-carbonitrile derivatives as dual PI3K/mTOR inhibitors” (RSC Med Chem, 2024).
# Tests used:
# Type in all cases: functional
# Details in all cases: read-out: GI
# CCRF-CEM = experiment: Antitumor activity against human CCRF-CEM cells assessed as growth inhibition at 10 uM relative to control
# Procedure, shortened: (§1)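 After drug addition, plates were incubated 48 h at 37 °C under 5% CO2. Adherent cells were fixed with cold TCA (10% final, 60 min, 4 °C) and suspension cells with 16% final TCA. Staining used 0.4% SRB in 1% acetic acid, solubilized in 10 mM trizma, read at A515. Percent growth was calculated from time-zero, control and treated absorbances.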
# OVCAR-3 = experiment: Antitumor activity against human OVCAR-3 cells assessed as growth inhibition at 10 uM relative to control; procedure, shortened: as §1
# Malme-3M = experiment: Antitumor activity against human Malme-3M cells assessed as growth inhibition at 10 uM relative to control; procedure, shortened: as §1
# MCF7 = experiment: Antitumor activity against human MCF7 cells assessed as growth inhibition at 10 uM relative to control; procedure, shortened: as §1
# RXF 393 = experiment: Antitumor activity against human RXF 393 cells assessed as growth inhibition at 10 uM relative to control; procedure, shortened: as §1
# NCI-H226 = experiment: Antitumor activity against human NCI-H226 cells assessed as growth inhibition at 10 uM relative to control; procedure, shortened: as §1
# RPMI-8226 = experiment: Antitumor activity against human RPMI-8226 cells assessed as growth inhibition at 10 uM relative to control; procedure, shortened: as §1
# MOLT-4 = experiment: Antitumor activity against human MOLT-4 cells assessed as growth inhibition at 10 uM relative to control; procedure, shortened: as §1
# HOP-92 = experiment: Antitumor activity against human HOP-92 cells assessed as growth inhibition at 10 uM relative to control; procedure, shortened: as §1
# NCI-H23 = experiment: Antitumor activity against human NCI-H23 cells assessed as growth inhibition at 10 uM relative to control; procedure, shortened: as §1
# SK-MEL-5 = experiment: Antitumor activity against human SK-MEL-5 cells assessed as growth inhibition at 10 uM relative to control
# Procedure, shortened: (§2)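 Drug exposure 48 h at 37 °C, 5% CO2. Adherent cells fixed with cold TCA (10% final), suspension cells with TCA (16% final). Stained with 0.4% SRB in 1% acetic acid, dissolved in 10 mM Tris, A515. Growth relative to time-zero and untreated control.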
# MDA-MB-231 = experiment: Antitumor activity against human MDA-MB-231 cells assessed as growth inhibition at 10 uM relative to control; procedure, shortened: as §1
# SW-620 = experiment: Antitumor activity against human SW-620 cells assessed as growth inhibition at 10 uM relative to control; procedure, shortened: as §2
# DU-145 = experiment: Antitumor activity against human DU-145 cells assessed as growth inhibition at 10 uM relative to control; procedure, shortened: as §1
# SK-MEL-28 = experiment: Antitumor activity against human SK-MEL-28 cells assessed as growth inhibition at 10 uM relative to control; procedure, shortened: as §2
# LOX IMVI = experiment: Antitumor activity against human LOX IMVI cells assessed as growth inhibition at 10 uM relative to control; procedure, shortened: as §1
# HOP-62 = experiment: Antitumor activity against human HOP-62 cells assessed as growth inhibition at 10 uM relative to control; procedure, shortened: as §1
# UO-31 = experiment: Antitumor activity against human UO-31 cells assessed as growth inhibition at 10 uM relative to control; procedure, shortened: as §2
# HCT-116 = experiment: Antitumor activity against human HCT-116 cells assessed as growth inhibition at 10 uM relative to control; procedure, shortened: as §1
# SF-539 = experiment: Antitumor activity against human SF-539 cells assessed as growth inhibition at 10 uM relative to control; procedure, shortened: as §1
# HT-29 = experiment: Antitumor activity against human HT-29 cells assessed as growth inhibition at 10 uM relative to control; procedure, shortened: as §1
# PC-3 = experiment: Antitumor activity against human PC-3 cells assessed as growth inhibition at 10 uM relative to control; procedure, shortened: as §1
# SN12C = experiment: Antitumor activity against human SN12C cells assessed as growth inhibition at 10 uM relative to control; procedure, shortened: as §2
# SNB-75 = experiment: Antitumor activity against human SNB-75 cells assessed as growth inhibition at 10 uM relative to control; procedure, shortened: as §2
# U-251 = experiment: Antitumor activity against human U-251 cells assessed as growth inhibition at 10 uM relative to control; procedure, shortened: as §2
# HCT-15 = experiment: Antitumor activity against human HCT-15 cells assessed as growth inhibition at 10 uM relative to control; procedure, shortened: as §1
# UACC-62 = experiment: Antitumor activity against human UACC-62 cells assessed as growth inhibition at 10 uM relative to control; procedure, shortened: as §2
# T47D = experiment: Antitumor activity against human T47D cells assessed as growth inhibition at 10 uM relative to control; procedure, shortened: as §2
# SK-OV-3 = experiment: Antitumor activity against human SK-OV-3 cells assessed as growth inhibition at 10 uM relative to control; procedure, shortened: as §2
# COLO 205 = experiment: Antitumor activity against human COLO 205 cells assessed as growth inhibition at 10 uM relative to control; procedure, shortened: as §1
# A549 = experiment: Antitumor activity against human A549 cells assessed as growth inhibition at 10 uM relative to control; procedure, shortened: as §1
# NCI-H522 = experiment: Antitumor activity against human NCI-H522 cells assessed as growth inhibition at 10 uM relative to control; procedure, shortened: as §1
# OVCAR-4 = experiment: Antitumor activity against human OVCAR-4 cells assessed as growth inhibition at 10 uM relative to control; procedure, shortened: as §1
# UACC-257 = experiment: Antitumor activity against human UACC-257 cells assessed as growth inhibition at 10 uM relative to control; procedure, shortened: as §2
# KM12 = experiment: Antitumor activity against human KM12 cells assessed as growth inhibition at 10 uM relative to control; procedure, shortened: as §1
# K562 = experiment: Antitumor activity against human K562 cells assessed as growth inhibition at 10 uM relative to control; procedure, shortened: as §1
# SNB-19 = experiment: Antitumor activity against human SNB-19 cells assessed as growth inhibition at 10 uM relative to control; procedure, shortened: as §2
# 786-0 = experiment: Antitumor activity against human 786-0 cells assessed as growth inhibition at 10 uM relative to control; procedure, shortened: as §1
# BT-549 = experiment: Antitumor activity against human BT-549 cells assessed as growth inhibition at 10 uM relative to control; procedure, shortened: as §1
# NCI/ADR-RES = experiment: Antitumor activity against human NCI-ADR-RES cells assessed as growth inhibition at 10 uM relative to control; procedure, shortened: as §1
# SF-268 = experiment: Antitumor activity against human SF-268 cells assessed as growth inhibition at 10 uM relative to control; procedure, shortened: as §1
# CAKI-1 = experiment: Antitumor activity against human CAKI-1 cells assessed as growth inhibition at 10 uM relative to control; procedure, shortened: as §1
# MDA-MB-468 = experiment: Antitumor activity against human MDA-MB-468 cells assessed as growth inhibition at 10 uM relative to control; procedure, shortened: as §1
# ACHN = experiment: Antitumor activity against human ACHN cells assessed as growth inhibition at 10 uM relative to control; procedure, shortened: as §1
# SR = experiment: Antitumor activity against human SR cells assessed as growth inhibition at 10 uM relative to control; procedure, shortened: as §2
# SK-MEL-2 = experiment: Antitumor activity against human SK-MEL-2 cells assessed as growth inhibition at 10 uM relative to control; procedure, shortened: as §1
smiles,measurement,setting,value
N#Cc1c(-c2ccc(Cl)cc2)nc(N/N=C/c2ccc[nH]2)nc1N1CCOCC1,inhibition of growth at 10 µM,CCRF-CEM,79.2%
same,inhibition of growth at 10 µM,OVCAR-3,54.4%
same,inhibition of growth at 10 µM,Malme-3M,< 11.1%
same,inhibition of growth at 10 µM,MCF7,< 29.3%
same,inhibition of growth at 10 µM,RXF 393,< 1%
same,inhibition of growth at 10 µM,NCI-H226,31.1%
same,inhibition of growth at 10 µM,RPMI-8226,93.6%
same,inhibition of growth at 10 µM,MOLT-4,82.6%
same,inhibition of growth at 10 µM,HOP-92,31.1%
same,inhibition of growth at 10 µM,NCI-H23,< 1%
same,inhibition of growth at 10 µM,SK-MEL-5,14.8%
same,inhibition of growth at 10 µM,MDA-MB-231,20.3%
same,inhibition of growth at 10 µM,SW-620,10.8%
same,inhibition of growth at 10 µM,DU-145,15.8%
same,inhibition of growth at 10 µM,SK-MEL-28,< 1%
same,inhibition of growth at 10 µM,LOX IMVI,12.2%
same,inhibition of growth at 10 µM,HOP-62,58.4%
same,inhibition of growth at 10 µM,UO-31,85.2%
same,inhibition of growth at 10 µM,HCT-116,< 1%
same,inhibition of growth at 10 µM,SF-539,66.6%
same,inhibition of growth at 10 µM,HT-29,33.8%
same,inhibition of growth at 10 µM,PC-3,53.4%
same,inhibition of growth at 10 µM,SN12C,59.9%
same,inhibition of growth at 10 µM,SNB-75,< 1%
same,inhibition of growth at 10 µM,U-251,< 1%
same,inhibition of growth at 10 µM,HCT-15,21.1%
same,inhibition of growth at 10 µM,UACC-62,12%
same,inhibition of growth at 10 µM,T47D,35.1%
same,inhibition of growth at 10 µM,SK-OV-3,15.3%
same,inhibition of growth at 10 µM,COLO 205,18.4%
same,inhibition of growth at 10 µM,A549,45.6%
same,inhibition of growth at 10 µM,NCI-H522,91.7%
same,inhibition of growth at 10 µM,OVCAR-4,25.9%
same,inhibition of growth at 10 µM,UACC-257,12.1%
same,inhibition of growth at 10 µM,KM12,63.5%
same,inhibition of growth at 10 µM,K562,55.8%
same,inhibition of growth at 10 µM,SNB-19,25.8%
same,inhibition of growth at 10 µM,786-0,76.1%
same,inhibition of growth at 10 µM,BT-549,83.1%
same,inhibition of growth at 10 µM,NCI/ADR-RES,15.5%
same,inhibition of growth at 10 µM,SF-268,53.8%
same,inhibition of growth at 10 µM,CAKI-1,< 1%
same,inhibition of growth at 10 µM,MDA-MB-468,21.8%
same,inhibition of growth at 10 µM,ACHN,17.5%
same,inhibition of growth at 10 µM,SR,68.8%
same,inhibition of growth at 10 µM,SK-MEL-2,< 1%
